Series [1] deals with Trypanosoma cruzi. As to the kind of experiment: Antitrypanosomal activity against intracellular Trypanosoma cruzi infected in human U2OS cells assessed as parasite growth inhibition incubated for 72 hrs by confocal microscopy. It is filed as functional, organism-based.
A short description of series [2]: Selectivity index, ratio of IC50 for human U2OS cells to IC50 for intracellular Trypanosoma cruzi infected in human U2OS cells. It is filed as toxicity, cell-based. Particulars: for selectivity ratio: U2OS cells, read-out: Selectivity Index. The procedure, abridged:
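Host U2OS cell counts and intracellular parasite infection ratio were read from the same 72 h DRAQ5-stained confocal imaging assay. CC50 and EC50 came from 4-parameter logistic fits, and the selectivity index is their ratio.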

Usually IC50 stands for the concentration at which inhibition is half-maximal. As to `c1ccc(-c2nc(NCc3cccnc3)c3ccccc3n2)nc1`, the concentration for half-maximal inhibition (IC50) in series [1] (Trypanosoma cruzi, U2OS, 72 h) is 6300 nM. The selectivity ratio in series [2] came to 8.

Turning to `CC(Nc1nc(-c2ccccn2)nc2ccccc12)c1ccccn1` (centres undefined), in series [1] (Trypanosoma cruzi, U2OS, 72 h), the IC50 amounted to 2700 nM. For the same compound, in series [2], the selectivity ratio was determined as 18. On the same counts, the results for `c1ccc(-c2nc(NCc3nc4ccccc4o3)c3ccccc3n2)nc1` are 2500 nM and 16.

For the compound `c1ccc(-c2nc(N3CCC(c4ccccn4)C3)c3ccccc3n2)nc1` (stereo in doubt; 85-tR1), in series [1] (u2os), the 50% inhibitory concentration (IC50) came out at 1100 nM. In addition, in series [2], the “Selectivity Index” value worked out at 4.2. For the compound `c1ccc(-c2nc(N3CCCCCC3)c3ccccc3n2)nc1`, the IC50 in series [1] (Trypanosoma cruzi, U2OS, 72 h) is 100 nM. For the compound `Fc1ccc(Nc2nc(-c3ccccn3)nc3ccccc23)cc1`, the half-inhibitory concentration (IC50) in series [1] (Trypanosoma cruzi, U2OS, 72 h) worked out at 1300 nM. Still for that read-out and setting: to `c1ccc(-c2nc(N3CCCCC3)c3ccccc3n2)nc1` belongs 900 nM. On to `c1ccc(-c2nc(N3CCN(c4ccccn4)CC3)c3ccccc3n2)nc1`, for which the IC50 in series [1] (Trypanosoma cruzi, U2OS, 72 h) amounted to 3300 nM. Further, the selectivity ratio in series [2] came to 6.4. On the same counts, the results for `Cc1cccc(N2CCN(c3nc(-c4ccccn4)nc4ccccc34)CC2)n1` are 1900 nM and 7. Regarding `CCn1cc2c(N3CCC(c4ccccn4)C3)nc(-c3ccccn3)nc2n1` (centres undefined), the concentration for half-maximal inhibition (IC50) in series [1] (Trypanosoma cruzi, U2OS, 72 h) was determined as 1500 nM. Also, the selectivity ratio in series [2] worked out at 2.3. With `Cc1cccc(CNc2nc(-c3ccccn3)nc3ccccc23)n1`, the IC50 in series [1] (Trypanosoma cruzi, U2OS, 72 h) came to 2400 nM. The selectivity ratio in series [2] is 21. On the same counts, the results for `c1ccc(-c2nc(NCc3nccs3)c3ccccc3n2)nc1` are 2700 nM and 19. On the same counts, the results for `Cn1cc(CNc2nc(-c3ccccn3)nc3ccccc23)cn1` are 9600 nM and 5.2. For `c1ccc(-c2nc(N3CCc4ncccc4C3)c3ccccc3n2)nc1`, in series [1] (Trypanosoma cruzi, U2OS, 72 h), the half-inhibitory concentration (IC50) came out at 9200 nM. Besides, the selectivity ratio in series [2] was determined as 5.5. As for `OC1(c2ccccc2)CCN(c2nc(-c3ccccn3)nc3ccccc23)C1` (centres undefined), the half-inhibitory concentration (IC50) in series [1] (Trypanosoma cruzi, U2OS, 72 h) was 35000 nM. The selectivity ratio in series [2] was 2.8. For the compound `CCC(C)Nc1nc(-c2ccccn2)nc2ccccc12` (centres undefined), the IC50 in series [1] (Trypanosoma cruzi, U2OS, 72 h) is 2100 nM. For the compound `c1ccc(-c2nc(Nc3ccn4nccc4c3)c3ccccc3n2)nc1`, the IC50 in series [1] (Trypanosoma cruzi, U2OS, 72 h) is 11000 nM. Moreover, the selectivity ratio in series [2] came out at 2.9. As for `OC1(c2ccccc2)CCN(c2nc(-c3ccccn3)nc3ccccc23)CC1`, the 50% inhibitory concentration (IC50) in series [1] (Trypanosoma cruzi, U2OS, 72 h) came to 3300 nM. In series [2], the selectivity ratio was 15. As for `c1ccc(-c2nc(N3CCc4nc[nH]c4C3)c3ccccc3n2)nc1`, in series [1] (Trypanosoma cruzi, U2OS, 72 h), the 50% inhibitory concentration (IC50) came out at 21000 nM. Besides, in series [2], the selectivity ratio stood at 2.3.

In the case of `CCn1cnc2c(N3CCC(c4ccccn4)C3)nc(-c3ccccn3)nc21` (centres undefined), the IC50 in series [1] (Trypanosoma cruzi, U2OS, 72 h) stood at 2700 nM. Further, the selectivity ratio in series [2] is 2.7.

In the case of `c1ccc(-c2nc(N3CCCC3c3ccccn3)c3ccccc3n2)nc1` (centres undefined), the IC50 in series [1] (Trypanosoma cruzi, U2OS, 72 h) is 1800 nM. In addition, the selectivity ratio in series [2] was 25.

Take `c1ccc(-c2nc(N3CCc4cccnc4C3)c3ccccc3n2)nc1`: in series [1] (Trypanosoma cruzi, U2OS, 72 h), the IC50 turned out to be 7400 nM. Further, in series [2], the selectivity ratio came to 4.9. For `COc1ccc(Nc2nc(-c3ccccn3)nc3ccccc23)cc1`, the IC50 in series [1] (Trypanosoma cruzi, U2OS, 72 h) came out at 1200 nM. Turning to `NC(=O)C1CCN(c2nc(-c3ccccn3)nc3ccccc23)C1` (centres undefined), in series [1] (Trypanosoma cruzi, U2OS, 72 h), the IC50 was 23000 nM. Also, the selectivity ratio in series [2] stood at 2.2.

Regarding `Fc1cccc(Nc2nc(-c3ccccn3)nc3ccccc23)c1`, the IC50 in series [1] (Trypanosoma cruzi, U2OS, 72 h) came out at 510 nM. The selectivity ratio in series [2] came to 20. Regarding `CCCN(CCC)c1nc(-c2ccccn2)nc2ccccc12`, the half-inhibitory concentration (IC50) in series [1] (Trypanosoma cruzi, U2OS, 72 h) turned out to be 170 nM.

As to `c1ccc(-c2nc(NCCn3cnc4ccccc43)c3ccccc3n2)nc1`, the 50% inhibitory concentration (IC50) in series [1] (Trypanosoma cruzi, U2OS, 72 h) amounted to 8200 nM. For the same compound, in series [2], the selectivity ratio amounted to 6.1. As to `c1ccc(-c2nc(NCCn3ccnc3)c3ccccc3n2)nc1`, the concentration for half-maximal inhibition (IC50) in series [1] (Trypanosoma cruzi, U2OS, 72 h) turned out to be 49000 nM. In addition, in series [2], the selectivity ratio came out at 1. With `CCn1ccc2nc(-c3ccccn3)nc(N3CCC(c4ccccn4)C3)c21` (centres undefined), the concentration for half-maximal inhibition (IC50) in series [1] (Trypanosoma cruzi, U2OS, 72 h) was 180 nM. Moreover, the selectivity ratio in series [2] stood at 28. As for `Cc1ccc(Nc2nc(-c3ccccn3)nc3ccccc23)cc1`, in series [1] (Trypanosoma cruzi, U2OS, 72 h), the IC50 turned out to be 120 nM. The same measure, in the same setting: the figure for `c1ccc(CCNc2nc(-c3ccccn3)nc3ccccc23)cc1` is 80 nM.

The values above are taken from ChEMBL document CHEMBL5316304, “Collaborative Virtual Screening Identifies a 2-Aryl-4-aminoquinazoline Series with Efficacy in an In Vivo Model of Trypanosoma cruzi Infection” (J Med Chem, 2023).
